ChEMBL document CHEMBL1932971, “Synthesis of uriedo and thiouriedo derivatives of peptide conjugated heterocycles - A new class of promising antimicrobials” (2012)
Converted amounts (≈) assume the structure as drawn. Peptide text beside a SMILES is read from it. * marks the point of attachment. Piperazinyl(4-(2,3-Cl2Ph)) = Clc1cccc(N2CCN(*)CC2)c1Cl; Thiocarbamoyl(N-4-ClPh) = S=C(Nc1ccc(Cl)cc1)*; Thiocarbamoyl(4-MeOPh) = COc1ccc(NC(=S)*)cc1; X1 = Fc1ccc2c(C3CCN(*)CC3)noc2c1; OcHex = C1CCC(O*)CC1

Tests used:
Type in all cases: functional
[1] = test system: Aspergillus flavus; assay: Ratio of bavistin MIC to compound MIC for Aspergillus flavus after 72 hrs by microdilution method
[2] = test system: Fusarium oxysporum; assay: Ratio of bavistin MIC to compound MIC for Fusarium oxysporum after 72 hrs by microdilution method
[3] = test system: Aspergillus flavus; assay: Antifungal activity against Aspergillus flavus after 72 hrs by microdilution method
[4] = test system: Fusarium oxysporum; assay: Antifungal activity against Fusarium oxysporum after 72 hrs by microdilution method
[5] = test system: Staphylococcus aureus; assay: Antibacterial activity against coagulase-positive Staphylococcus aureus at 30 ug/ml after 24 hrs by agar well diffusion method; conditions: read-out: DIZ
How it was run: (§1)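 Agar well diffusion. Inocula were grown in nutrient broth at 37 °C for 24 h, then subcultured in nutrient broth at room temperature. Compounds were made as a 1 mg/mL DMSO stock and diluted to 30 µg/mL final. Nutrient agar plates were spread-inoculated and 6 mm wells each got 0.1 mL. Controls were amoxicillin (reference) and DMSO (negative). Incubation was 24 h at 37 °C. Inhibition zone was measured in mm as the mean of three determinations.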

[6] = test system: Aspergillus niger; assay: Ratio of bavistin MIC to compound MIC for Aspergillus niger after 72 hrs by microdilution method
[7] = test system: Klebsiella pneumoniae; assay: Antibacterial activity against Klebsiella pneumoniae at 30 ug/ml after 24 hrs by agar well diffusion method; conditions: read-out: DIZ; how it was run: as §1
[8] = test system: Xanthomonas oryzae; assay: Antibacterial activity against Xanthomonas oryzae at 30 ug/ml after 24 hrs by agar well diffusion method; conditions: read-out: DIZ
[9] = test system: Aspergillus niger; assay: Antifungal activity against Aspergillus niger at 30 ug/ml after 72 hrs by agar well diffusion method; conditions: read-out: DIZ
How it was run: (§2)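 Fungal well diffusion. Inocula were subcultured in nutrient broth for one day, then spread on solidified medium. Compounds were made as a 1 mg/mL DMSO stock and diluted to 30 µg/mL final. Each 6 mm well got 0.1 mL. Controls were bavistin (reference) and DMSO (negative). Plates stood for 3 days at room temperature. Inhibition zone was measured in mm as the mean of three determinations.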

[10] = test system: Escherichia coli; assay: Antibacterial activity against Escherichia coli at 30 ug/ml after 24 hrs by agar well diffusion method; conditions: read-out: DIZ; how it was run: as §1
[11] = test system: Aspergillus niger; assay: Antifungal activity against Aspergillus niger after 72 hrs by microdilution method
[12] = test system: Aspergillus flavus; assay: Antifungal activity against Aspergillus flavus at 30 ug/ml after 72 hrs by agar well diffusion method; conditions: read-out: DIZ; how it was run: as §2
[13] = test system: Fusarium oxysporum; assay: Antifungal activity against Fusarium oxysporum at 30 ug/ml after 72 hrs by agar well diffusion method; conditions: read-out: DIZ; how it was run: as §2

## COc1ccc(NC(=S)NCC(=O)N[C@@H](CCC(=O)OC2CCCCC2)C(=O)NCC(=O)N[C@@H](Cc2ccccc2)C(=O)N2CCC[C@H]2C(=O)NCC(=O)N[C@H](C(=O)NCC(=O)N[C@H](C(=O)N2CCC[C@H]2C(=O)NCC(=O)N[C@H](C(=O)NCC(=O)N[C@H](C(=O)N2CCC[C@H]2C(=O)NCC(=O)N[C@H](C(=O)NCC(=O)N[C@H](C(=O)N2CCC[C@H]2C(=O)NCC(=O)N[C@@H](Cc2ccccc2)C(=O)NCC(=O)N[C@@H](Cc2ccccc2)C(=O)N2CCC[C@H]2C(=O)NCC(=O)N[C@@H](Cc2ccccc2)C(=O)NCC(=O)N[C@@H](Cc2ccccc2)C(=O)N2CCC[C@H]2C(=O)N2CCC(c3noc4cc(F)ccc34)CC2)C(C)C)C(C)C)C(C)C)C(C)C)C(C)C)C(C)C)cc1 ({Thiocarbamoyl(4-MeOPh)}-GE(OcHex)GFPGVGVPGVGVPGVGVPGFGFPGFGFP-X1)
[1]
  Ratio: 10
[2]
  Ratio: 10
[3]
  MIC: 2 µg/mL (≈ 0.626 µM)
[4]
  MIC: 2 µg/mL (≈ 0.626 µM)
[5]
  zone of inhibition at 30 µg/mL: 15 mm
[6]
  Ratio: 10
[7]
  zone of inhibition at 30 µg/mL: 16 mm
[8]
  zone of inhibition at 30 µg/mL: 14 mm
[9]
  zone of inhibition at 30 µg/mL: 43 mm
[10]
  zone of inhibition at 30 µg/mL: 17 mm
[11]
  MIC: 2 µg/mL (≈ 0.626 µM)
[12]
  zone of inhibition at 30 µg/mL: 38 mm
[13]
  zone of inhibition at 30 µg/mL: 39 mm

## CC(C)[C@H](NC(=O)CNC(=O)[C@@H]1CCCN1C(=O)[C@H](Cc1ccccc1)NC(=O)CNC(=O)[C@H](CCC(=O)OC1CCCCC1)NC(=O)CNC(=S)Nc1ccc(Cl)cc1)C(=O)NCC(=O)N[C@H](C(=O)N1CCC[C@H]1C(=O)NCC(=O)N[C@H](C(=O)NCC(=O)N[C@@H](Cc1ccccc1)C(=O)N1CCC[C@H]1C(=O)NCC(=O)N[C@@H](Cc1ccccc1)C(=O)NCC(=O)N[C@@H](Cc1ccccc1)C(=O)N1CCC[C@H]1C(=O)NCC(=O)N[C@H](C(=O)NCC(=O)N[C@H](C(=O)N1CCC[C@H]1C(=O)NCC(=O)N[C@H](C(=O)NCC(=O)N[C@@H](Cc1ccccc1)C(=O)N1CCC[C@H]1C(=O)N1CCN(c2cccc(Cl)c2Cl)CC1)C(C)C)C(C)C)C(C)C)C(C)C)C(C)C ({Thiocarbamoyl(N-4-ClPh)}-GE(OcHex)GFPGVGVPGVGFPGFGFPGVGVPGVGFP-{Piperazinyl(4-(2,3-Cl2Ph))})
[1]
  Ratio: 10
[2]
  Ratio: 10
[3]
  MIC: 2.5 µg/mL (≈ 0.779 µM)
[4]
  MIC: 3 µg/mL (≈ 0.935 µM)
[5]
  zone of inhibition at 30 µg/mL: 16 mm
[6]
  Ratio: 10
[7]
  zone of inhibition at 30 µg/mL: 18 mm
[8]
  zone of inhibition at 30 µg/mL: 16 mm
[9]
  zone of inhibition at 30 µg/mL: 44 mm
[10]
  zone of inhibition at 30 µg/mL: 19 mm
[11]
  MIC: 2.5 µg/mL (≈ 0.779 µM)
[12]
  zone of inhibition at 30 µg/mL: 39 mm
[13]
  zone of inhibition at 30 µg/mL: 40 mm

## CC(C)[C@H](NC(=O)CNC(=O)[C@@H]1CCCN1C(=O)[C@H](Cc1ccccc1)NC(=O)CNC(=O)[C@H](CCC(=O)OC1CCCCC1)NC(=O)CNC(=S)Nc1ccc(Cl)cc1)C(=O)NCC(=O)N[C@H](C(=O)N1CCC[C@H]1C(=O)NCC(=O)N[C@H](C(=O)NCC(=O)N[C@H](C(=O)N1CCC[C@H]1C(=O)NCC(=O)N[C@H](C(=O)NCC(=O)N[C@H](C(=O)N1CCC[C@H]1C(=O)NCC(=O)N[C@@H](Cc1ccccc1)C(=O)NCC(=O)N[C@@H](Cc1ccccc1)C(=O)N1CCC[C@H]1C(=O)NCC(=O)N[C@@H](Cc1ccccc1)C(=O)NCC(=O)N[C@@H](Cc1ccccc1)C(=O)N1CCC[C@H]1C(=O)N1CCC(c2noc3cc(F)ccc23)CC1)C(C)C)C(C)C)C(C)C)C(C)C)C(C)C ({Thiocarbamoyl(N-4-ClPh)}-GE(OcHex)GFPGVGVPGVGVPGVGVPGFGFPGFGFP-X1)
[1]
  Ratio: 10
[2]
  Ratio: 10
[3]
  MIC: 1.75 µg/mL (≈ 0.547 µM)
[4]
  MIC: 2.5 µg/mL (≈ 0.781 µM)
[5]
  zone of inhibition at 30 µg/mL: 17 mm
[6]
  Ratio: 10
[7]
  zone of inhibition at 30 µg/mL: 19 mm
[8]
  zone of inhibition at 30 µg/mL: 17 mm
[9]
  zone of inhibition at 30 µg/mL: 45 mm
[10]
  zone of inhibition at 30 µg/mL: 21 mm
[11]
  MIC: 1.75 µg/mL (≈ 0.547 µM)
[12]
  zone of inhibition at 30 µg/mL: 40 mm
[13]
  zone of inhibition at 30 µg/mL: 41 mm
